# Data: ChEMBL document CHEMBL1128731, “Furanfurin and thiophenfurin: two novel tiazofurin analogues. Synthesis, structure, antitumor activity, and interactions with inosine monophosphate dehydrogenase” (J Med Chem, 1995)
# Legend:
# [1] = test system: Mus musculus; experiment: Compound was tested for ratio of survival time of treated to control mice x100 at 400 mg/kg dose; format: functional
# In short: (§1)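 Female BD2F1 mice (8 weeks old, 20–22 g), eight per group, injected ip with 10^5 L1210 leukemia cells on day 0. Starting 24 h later, drug dissolved in 0.9% NaCl given ip once daily for 9 consecutive days. % T/C = survival time of treated/control mice × 100. Body weight change tracked from start to end of treatment.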
# [2] = test system: LoVo; experiment: Inhibitory concentration against LoVo human colon adenocarcinoma cell lines; format: functional, cell-based
# In short: (§2)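 Cells in log phase plated with a range of drug concentrations (B16 5×10^3 cells/well; P388, L1210, LLC 10^4 cells/well; HL-60, K562, LoVo 2.5×10^5 cells/well). Growth read by modified MTT after 72 h drug contact at 37 °C. IC50 taken as the concentration reducing optical absorption by 50%, from Chou regression analysis. Maximum concentration tested 200 μM.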
# [3] = test system: Mus musculus; experiment: Compound was tested for ratio of survival time of treated to control mice x100 at 100 mg/kg dose; format: functional; in short: as §1
# [4] = IC90 ratio against bone marrow samples to HL-60; format: functional
# In short: (§3)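 Antiproliferative assay scoring [125I]-5-iodo-2'-deoxyuridine incorporation into DNA after 72 h drug–cell contact. Run on normal human bone marrow from five donors and in three assays on HL-60. Ratio is antilog(mean log IC50 or IC90) on bone marrow over the same on HL-60. Range limits are antilog(mean log IC50 ± 2SD).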
# [5] = test system: K562; experiment: Compound was tested for its effect on GMP ribonucleotide levels of K562 cell at 10 uM concentration; format: functional, Homo sapiens
# In short: (§4)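 K562 cells (1×10^7) were treated with saline or agent for 2 h at 37 °C, harvested by centrifugation and washed with cold saline. They were extracted with cold 10% trichloroacetic acid, neutralized with 0.5 M tri-n-octylamine in freon, and analyzed by HPLC. Levels are in nmol/g and expressed as % of saline control. Significance was set at p < 0.05.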
# [6] = test system: K562; experiment: Compound was tested for its effect on GTP ribonucleotide levels of K562 cell at 50 uM concentration; format: functional, Homo sapiens; in short: as §4
# [7] = test system: K562; experiment: Compound was tested for its effect on CTP ribonucleotide levels of K562 cell at 10 uM concentration; format: functional, Homo sapiens; in short: as §4
# [8] = test system: K562; experiment: Compound was tested for its effect on UMP ribonucleotide levels of K562 cell at 100 uM concentration; format: functional, Homo sapiens; in short: as §4
# [9] = test system: K562; experiment: compound was tested for its effect on IMPDH activity against K562 cells at 10 uM concentration; format: functional, Homo sapiens
# In short: (§5)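 K562 cells (1×10^6/mL, log phase) exposed 2 h at 37 °C to 10, 50 or 100 μM drug, or to saline. Cells washed and lysed in Tris-HCl pH 7.4/NaCl/MgCl2/NP-40/aprotinin, and the 13000g supernatant used as enzyme. Enzyme incubated 30 min at 37 °C with 286 μM [2,8-3H]IMP and 1 mM NAD. Tritium release counted; activity in nmol XMP/h/mg protein, as % of saline control.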
# [10] = test system: K562; experiment: Compound was tested for its effect on ATP ribonucleotide levels of K562 cell at 50 uM concentration; format: functional, Homo sapiens; in short: as §4
# [11] = test system: K562; experiment: Compound was tested for its effect on GMP ribonucleotide levels of K562 cell at 100 uM concentration; format: functional, Homo sapiens; in short: as §4
# [12] = test system: K562; experiment: Compound was tested for its effect on CDP ribonucleotide levels of K562 cell at 100 uM concentration; format: functional, Homo sapiens; in short: as §4
# [13] = test system: Mus musculus; experiment: Average weight change of mice from onset to termination of drug treatment at 25 mg/kg dose; format: functional
# In short: (§6)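 Female BD2F1 mice (8 weeks, 20–22 g), eight per group, injected ip with 10^5 L1210 cells on day 0. From 24 h later, drug in 0.9% NaCl was given ip once daily for 9 days. Body weight change was averaged from onset to termination of treatment. Early deaths from toxicity were recorded.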
# [14] = test system: K562; experiment: Compound was tested for its effect on NAD ribonucleotide levels of K562 cell at 10 uM concentration; format: functional, Homo sapiens; in short: as §4
# [15] = test system: Mus musculus; experiment: Average weight change of mice from onset to termination of drug treatment at 100 mg/kg dose; early death due to toxicity; format: functional, organism-based; set-up: dose 100 mg/kg; in short: as §6
# [16] = test system: K562; experiment: Compound was tested for its effect on AMP ribonucleotide levels of K562 cell at 50 uM concentration; format: functional, Homo sapiens; in short: as §4
# [17] = test system: K562; experiment: Compound was tested for its effect on ATP ribonucleotide levels of K562 cell at 10 uM concentration; format: functional, Homo sapiens; in short: as §4
# [18] = organism: Homo sapiens; experiment: Inhibitory concentration range against human bone marrow; format: functional; in short: as §3
# [19] = test system: K562; experiment: Compound was tested for its effect on IMP ribonucleotide levels of K562 cell at 10 uM concentration; format: functional, Homo sapiens; in short: as §4
# [20] = test system: Mus musculus; experiment: Compound was tested for ratio of survival time of treated to control mice x100 at 6.2 mg/kg dose; format: functional; in short: as §1
# [21] = test system: K562; experiment: Formation of NAD analogue by compound at 100 uM concentration against human myelogenous leukemia K562; format: functional
# In short: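 K562 cells (1×10^7/10 mL) were labeled with 185 nM [2,8-3H]adenosine for 1 h at 37 °C, then given saline or analogue for 2 h. Cells were pelleted, washed with PBS and extracted in cold 10% trichloroacetic acid. Extracts were neutralized with 0.5 M tri-n-octylamine in freon and run on SAX HPLC with ammonium phosphate buffer. Results are pmol NAD analogue per 10^9 cells.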
# [22] = test system: K562; experiment: Compound was tested for its effect on GMP ribonucleotide levels of K562 cell at 50 uM concentration; format: functional, Homo sapiens; in short: as §4
# [23] = test system: P388; experiment: Inhibitory concentration against P388 murine lymphocytic leukemia cell lines; format: functional, cell-based; details: Mus musculus; in short: as §2
# [24] = test system: K562; experiment: Compound was tested for its effect on CDP ribonucleotide levels of K562 cell at 10 uM concentration; format: functional, Homo sapiens; in short: as §4
# [25] = test system: K562; experiment: Compound was tested for its effect on CDP ribonucleotide levels of K562 cell at 50 uM concentration; format: functional, Homo sapiens; in short: as §4
# [26] = test system: B16; experiment: Inhibitory concentration against B16 melanoma cell lines; format: functional, cell-based; details: Mus musculus; in short: as §2
# [27] = test system: K562; experiment: compound was tested for its effect on IMPDH activity against K562 cells at 50 uM concentration; format: functional, Homo sapiens; in short: as §5
# [28] = test system: Mus musculus; experiment: Compound was tested for ratio of survival time of treated to control mice x100 at 25 mg/kg dose; format: functional; in short: as §1
# [29] = Ratio of IC50 against HL-60; format: functional; in short: as §3
# [30] = test system: K562; experiment: Compound was tested for its effect on UTP ribonucleotide levels of K562 cell at 50 uM concentration; format: functional, Homo sapiens; in short: as §4
# [31] = test system: K562; experiment: Compound was tested for its effect on ADP ribonucleotide levels of K562 cell at 100 uM concentration; format: functional, Homo sapiens; in short: as §4
smiles,measurement,setting,value
NC(=O)c1csc([C@@H]2O[C@H](CO)[C@@H](O)[C@H]2O)c1,T/C,[1],<100%
same,IC50,[2],102 µM
same,T/C,[3],<100%
same,Ratio,[4],>10
same,Control,[5],98%
same,Control,[6],58%
same,Control,[7],32%
same,Control,[8],107%
same,Control,[9],56%
same,Control,[10],88%
same,Control,[11],80%
same,Control,[12],99%
same,Change,[13],-9.8%
same,Control,[14],81%
same,Change,[15],Toxic
same,Control,[16],140%
same,Control,[17],92%
same,IC90,[18],>128 µM
same,Control,[19],314%
same,T/C,[20],155%
same,Formation,[21],886 pmol/10^9 cells
same,Control,[22],90%
same,IC50,[23],3.2 µM
same,Control,[24],84%
same,Control,[25],82%
same,IC50,[26],25.8 µM
same,Control,[27],37%
same,T/C,[28],168%
same,Ratio,[29],5.9
same,Control,[30],99%
same,Control,[31],105%
